# Key:
# Assay type in all cases: functional
# [1] = tested on: Felis catus; assay: Average food consumed at the dose of 0.50 mg/kg (po) using 10 cats per dose level at 60 min (control day/ test day); 45/142; details: dose 0.5 mg/kg
# Method in brief: (§1)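 Cats given test compound suspended in 1% methylcellulose, or 1% methylcellulose placebo, by gavage 30 min before a preweighed test meal. Food was offered in surplus for 3 h, and intake was found by reweighing at 30, 60 and 180 min. Ten cats per dose, each dosed no more than once weekly. Test-day intake was compared with the preceding control day by two-tailed paired t test (p < 0.05); values are mean ± SD.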
# [2] = tested on: Felis catus; assay: Average food consumed at the dose of 0.50 mg/kg (po) using 10 cats per dose level at 30 min (control day/ test day); 33/109; details: dose 0.5 mg/kg; method in brief: as §1
# [3] = tested on: Felis catus; assay: Average food consumed at the dose of 0.50 mg/kg (po) using 10 cats per dose level at 180 min (control day/ test day); 43/193; details: dose 0.5 mg/kg; method in brief: as §1
# [4] = tested on: Felis catus; assay: Average food consumed at the dose of 0.50 mg/kg (po) using 10 cats per dose level at 30 min (control day/ test day); 38/105; details: dose 0.5 mg/kg; method in brief: as §1
# [5] = tested on: Felis catus; assay: Average food consumed at the dose of 0.031 mg/kg (po) using 10 cats per dose level at 180 min (control day/ test day); 24/152
# [6] = tested on: Felis catus; assay: Average food consumed at the dose of 0.063 mg/kg (po) using 10 cats per dose level at 60 min (control day/ test day); 32/138
# [7] = tested on: Felis catus; assay: Average food consumed at the dose of 0.50 mg/kg (po) using 10 cats per dose level at 60 min (control day/ test day); 42/155; details: dose 0.5 mg/kg; method in brief: as §1
# [8] = tested on: Felis catus; assay: Average food consumed at the dose of 0.016 mg/kg (po) using 10 cats per dose level at 180 min (control day/ test day); 39/190
# [9] = tested on: Felis catus; assay: Average food consumed at the dose of 0.25 mg/kg (po) using 10 cats per dose level at 180 min (control day/ test day); 30/170
# [10] = tested on: Felis catus; assay: Average food consumed at the dose of 0.25 mg/kg (po) using 10 cats per dose level at 60 min (control day/ test day); 26/127; method in brief: as §1
# [11] = tested on: Felis catus; assay: Average food consumed at the dose of 0.25 mg/kg (po) using 10 cats per dose level at 30 min (control day/ test day); 20/89
# [12] = tested on: Felis catus; assay: Average food consumed at the dose of 0.031 mg/kg (po) using 10 cats per dose level at 60 min (control day/ test day); 14/95
# [13] = tested on: Felis catus; assay: Average food consumed at the dose of 0.063 mg/kg (po) using 10 cats per dose level at 30 min (control day/ test day); 33/122
# [14] = tested on: Felis catus; assay: Average food consumed at the dose of 0.016 mg/kg (po) using 10 cats per dose level at 60 min (control day/ test day); 30/137
# [15] = tested on: Felis catus; assay: Average food consumed at the dose of 0.016 mg/kg (po) using 10 cats per dose level at 30 min (control day/ test day); 25/104
# [16] = tested on: Felis catus; assay: Average food consumed at the dose of 0.50 mg/kg (po) using 10 cats per dose level at 180 min (control day/ test day); 45/221; details: dose 0.5 mg/kg; method in brief: as §1
# [17] = tested on: Felis catus; assay: Average food consumed at the dose of 0.031 mg/kg (po) using 10 cats per dose level at 30 min (control day/ test day); 20/75
# [18] = tested on: Felis catus; assay: Average food consumed at the dose of 0.063 mg/kg (po) using 10 cats per dose level at 180 min (control day/ test day); 26/204
# [19] = tested on: Felis catus; assay: Average food consumed at the dose of 0.063 mg/kg (po) using 10 cats per dose level at 180 min (control day/ test day); 50/190
# [20] = tested on: Felis catus; assay: Average food consumed at the dose of 0.50 mg/kg (po) using 10 cats per dose level at 30 min (control day/ test day); 39/204; details: dose 0.5 mg/kg; method in brief: as §1
# [21] = tested on: Felis catus; assay: Average food consumed at the dose of 0.063 mg/kg (po) using 10 cats per dose level at 30 min (control day/ test day); 13/120
# [22] = tested on: Felis catus; assay: Average food consumed at the dose of 0.25 mg/kg (po) using 10 cats per dose level at 30 min (control day/ test day); 38/175; method in brief: as §1
# [23] = tested on: Felis catus; assay: Average food consumed at the dose of 0.25 mg/kg (po) using 10 cats per dose level at 180 min (control day/ test day); 50/239
# [24] = tested on: Felis catus; assay: Average food consumed at the dose of 0.50 mg/kg (po) using 10 cats per dose level at 180 min (control day/ test day); 32/234; details: dose 0.5 mg/kg; method in brief: as §1
# [25] = tested on: Felis catus; assay: Average food consumed at the dose of 0.063 mg/kg (po) using 10 cats per dose level at 60 min (control day/ test day); 22/144
# [26] = tested on: Felis catus; assay: Average food consumed at the dose of 0.016 mg/kg (po) using 10 cats per dose level at 30 min (control day/ test day); 21/142
# [27] = tested on: Felis catus; assay: Average food consumed at the dose of 0.25 mg/kg (po) using 10 cats per dose level at 60 min (control day/ test day); 39/212; method in brief: as §1
# [28] = tested on: Felis catus; assay: Average food consumed at the dose of 0.016 mg/kg (po) using 10 cats per dose level at 180 min (control day/ test day); 45/215
# [29] = tested on: Felis catus; assay: Average food consumed at the dose of 0.50 mg/kg (po) using 10 cats per dose level at 60 min (control day/ test day); 35/219; details: dose 0.5 mg/kg; method in brief: as §1
# [30] = tested on: Felis catus; assay: Average food consumed at the dose of 0.016 mg/kg (po) using 10 cats per dose level at 60 min (control day/ test day); 31/168
structure (smiles),measurement,setting,value
CN1CCC(=C2c3cc(C(=O)O)ccc3CCn3cccc32)CC1.Cl,Average consumed,[1],125 g
same,Average consumed,[2],92 g
same,Average consumed,[3],173 g
CN1CCC(=C2c3ccccc3CCc3ccc(C(=O)O)cc32)CC1.Cl,Average consumed,[4],84 g
same,Average consumed,[5],126 g
same,Average consumed,[6],118 g
same,Average consumed,[7],102 g
same,Average consumed,[8],180 g
same,Average consumed,[9],145 g
same,Average consumed,[10],102 g
same,Average consumed,[11],68 g
same,Average consumed,[12],83 g
same,Average consumed,[13],88 g
same,Average consumed,[14],139 g
same,Average consumed,[15],97 g
same,Average consumed,[16],134 g
same,Average consumed,[17],53 g
same,Average consumed,[18],174 g
CN1CCC(=C2c3ccccc3CCn3cccc32)CC1.O=C(O)C(=O)O,Average consumed,[19],133 g
same,Average consumed,[20],117 g
same,Average consumed,[21],52 g
same,Average consumed,[22],91 g
same,Average consumed,[23],175 g
same,Average consumed,[24],166 g
same,Average consumed,[25],74 g
same,Average consumed,[26],77 g
same,Average consumed,[27],124 g
same,Average consumed,[28],159 g
same,Average consumed,[29],137 g
same,Average consumed,[30],106 g
